From PubChem
TAAR1 ag: human TAAR1 agonism; CHO RD-HGA16 TAAR1, Fluo-8 calcium fluorescence; vehicle wells 0%, saturating PEA agonist 100%; activation, % at 3 µM; 360,000 tested, 0.99% active;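 active means activation above the mean activation of all test compounds in the run plus 3 SD, cut at about 38% in these data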
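Assay system: CHO-derived RD-HGA16 cells with stable Gα16 and human TAAR1; timing: 17-24 h seeding, 75 min 37 °C dye, 30 min RT; read-out: % activation from peak over basal fluorescence ratio, DMSO-to-PEA scaled; measured by: kinetic Fluo-8 calcium fluorescence; benchmarks: low control DMSO, high control PEA (EC100); doses: 3 µM single concentration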
CRFR2-BP ag: CRF-BP/CRF-R2 complex agonism. 350,000 tested, 0.46% active. activation, % at 13.2 µM. AID 588473. HEK293 CRF-R2/CRF-BP, calcium dye fluorescence (FLIPR); percent of saturating CRF peptide response;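 active means activation of at least 50%, plus an integration ratio under a set limit after plate pattern correction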;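 further: plate controls were neutral control wells without compound for no effect and CRF at EC100 for full effect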
TMEM16A act: activators or potentiators of mouse TMEM16A chloride channel; B-score at 10 µM; 340,000 tested, 0.3% active; Q8BHY3; AID 623877; HEK293 TMEM16A/YFP-H148Q/I152L, iodide quench fluorescence; hits give low values;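 active means fluorescence-ratio B-score plate-corrected deviation score at least 3 library SD below zero, with starting fluorescence score within 5 deviations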;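 further: channel opened by trigger with iodide after compound preincubation; score built on the fluorescence ratio of max minus min over baseline; more negative score means more quench and so TMEM16A activation or potentiation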
Target sequence (Q8BHY3 whole entry, looked up): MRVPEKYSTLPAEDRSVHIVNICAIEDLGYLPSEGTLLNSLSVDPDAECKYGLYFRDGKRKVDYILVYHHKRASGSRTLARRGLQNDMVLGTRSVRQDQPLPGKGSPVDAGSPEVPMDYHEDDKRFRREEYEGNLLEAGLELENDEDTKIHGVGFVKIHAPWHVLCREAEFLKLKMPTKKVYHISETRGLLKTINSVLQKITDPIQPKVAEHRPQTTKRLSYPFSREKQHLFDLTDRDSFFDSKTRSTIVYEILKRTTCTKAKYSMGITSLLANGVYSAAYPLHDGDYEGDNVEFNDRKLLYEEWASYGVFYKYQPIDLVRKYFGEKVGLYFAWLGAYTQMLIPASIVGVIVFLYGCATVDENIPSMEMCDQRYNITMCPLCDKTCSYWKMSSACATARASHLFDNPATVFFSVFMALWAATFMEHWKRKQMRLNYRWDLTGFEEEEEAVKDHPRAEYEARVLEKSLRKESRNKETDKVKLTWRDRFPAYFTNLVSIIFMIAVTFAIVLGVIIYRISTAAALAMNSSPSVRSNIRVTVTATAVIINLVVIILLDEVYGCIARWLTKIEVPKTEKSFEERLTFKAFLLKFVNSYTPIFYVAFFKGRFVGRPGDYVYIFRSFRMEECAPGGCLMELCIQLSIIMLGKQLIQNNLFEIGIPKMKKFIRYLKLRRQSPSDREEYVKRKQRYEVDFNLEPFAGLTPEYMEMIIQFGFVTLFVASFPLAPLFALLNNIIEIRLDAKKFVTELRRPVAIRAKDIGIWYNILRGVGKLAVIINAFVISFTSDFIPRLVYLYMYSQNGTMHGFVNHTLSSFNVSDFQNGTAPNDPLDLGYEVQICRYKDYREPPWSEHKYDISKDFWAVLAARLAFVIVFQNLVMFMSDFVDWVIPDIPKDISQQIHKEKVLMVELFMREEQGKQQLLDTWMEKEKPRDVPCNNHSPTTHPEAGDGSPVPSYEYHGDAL
CRFBP-R2 block: antagonists of CRF-binding protein/CRF-R2 receptor complex; inhibition, % at 11.8 µM; HEK293 CRF-R2/CRF-BP, CRF-induced calcium fluorescence; 350,000 tested, 0.59% active; AID 588475;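 active means inhibition of the ligand-induced calcium signal above about 50% at the single tested concentration, limit read from the data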
TAAR1 antag: human TAAR1 antagonism | AID 624466 | inhibition, % at 3 µM | 360,000 tested, 1.5% active | Q96RJ0 | CHO RD-HGA16 TAAR1, Fluo-8 calcium fluorescence, antagonist;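 active means inhibition above a per-plate cutoff, the mean inhibition of test compounds on that plate plus 3 SD, cut at about 49% in these data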;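 further: 0% = DMSO plus EC80 beta-PEA response and 100% = DMSO alone without agonist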
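Test system: CHO RD-HGA16 cells bearing hTAAR1 | Reagent: β-PEA, EC80 | Compound dosing: 3 µM, single point | Schedule: Dye loading 75 min at 37 °C, then 30 min room temperature | Signal: Calcium fluorescence with Fluo-8 | Evaluation: Percent inhibition of PEA-evoked calcium signal, max/basal emission ratio | Control set: DMSO-only wells and EC80 β-PEA-stimulated wells | Repeats: Singlicate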
TMEM16A inh: inhibitors of mouse TMEM16A calcium-activated chloride channel; Q8BHY3; HEK293 TMEM16A/YFP iodide influx fluorescence, ionomycin; normalized B-score (activity score, 25-100; higher = stronger inhibition) at 10 µM; 310,000 tested, 1.2% active;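 active means ratio plate-corrected score three or more library SD toward inhibition, starting fluorescence score within five deviations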;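 further: score derived from kinetic fluorescence span divided by baseline fluorescence per well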
* = called active by the depositor; i = inactive; . = no result given. In the library only some 3.9% were active in any assay of this set; here they are far more common.

SMILES | TAAR1 ag | CRFR2-BP ag | TMEM16A act | CRFBP-R2 block | TAAR1 antag | TMEM16A inh
COc1ccc(C(=O)Nc2ccccc2C(=O)N2CCOCC2)cc1OC | 5.4 | -0.1 | i | 4.3 | -15.3 | i
O=C(NCc1ccccc1)C(c1ccccc1)N(Cc1cccs1)C(=O)c1cnccn1 (stereo not given) | 17.8 | -0.4 | i | -11.0 | 62.1* | i
O=C(Cn1c(=O)n(Cc2ccc(F)cc2)c(=O)c2ccccc21)NCC1CCCO1 (stereo not given) | -2.6 | 1.0 | i | -0.9 | -2.2 | i
Cc1ccc(S(=O)(=O)N[C@H](C(=O)OCC(=O)N2N=C(c3ccc(Cl)cc3)CC2c2ccco2)C(C)C)cc1 (stereo not given in full) | 4.3 | 57.6* | i | -62.7 | -2.5 | i
COC(=O)c1ccc(CSc2nc(-c3ccccc3)cs2)o1 | 2.1 | -1.0 | i | 29.9 | 3.3 | 25*
Cc1ccc(S(=O)(=O)c2cc3c(=O)n4ccccc4nc3n(Cc3ccco3)c2=N)cc1C | 11.2 | 78.6* | . | 7.1 | -7.3 | i
COC(=O)c1ccc(NC(=O)COC(=O)CSc2nc(C)cc(C)n2)cc1 | 6.1 | 0.5 | i | 52.0* | 13.3 | i
COc1cccc(Nc2cc(C)c3ccccc3n2)c1 | -3.0 | -0.8 | . | -7.0 | -14.5 | i
CCCCCCCCn1c(=O)c(C(=O)OC)c(N)c2ccccc21 | 11.3 | 0.5 | i | -26.7 | 15.7 | 100*
CCCCN=C(C)C1=C(O)CSC1=O | 0.9 | 1.0 | i | 14.0 | -3.2 | i
Cc1nn(-c2ccccc2)c(C)c1NC(=O)COC(=O)/C=C/c1ccccc1 | 18.6 | -0.4 | i | -19.3 | 60.0* | i
O=[N+]([O-])c1ccc(CSCc2ccc([N+](=O)[O-])cc2)cc1 | 5.5 | -7.0 | i | 21.1 | 10.9 | .
O=C(/C=C/c1ccccc1[N+](=O)[O-])N1CCOCC1 | -0.3 | -0.2 | i | 63.3* | 0.3 | i
COc1ccccc1CCNC(=O)C(=O)NCC1OCCCN1S(=O)(=O)c1cc(C)ccc1C (stereo not given) | 5.8 | 0.1 | i | -10.4 | 4.9 | i
CC(=O)Nc1cccc(N(C)S(C)(=O)=O)c1 | -2.3 | -0.7 | i | 13.9 | -27.5 | i
COc1ccccc1NC(=O)C(Sc1ccccc1)c1ccccc1 (stereo not given) | -1.0 | 3.0 | i | 32.8 | 6.9 | i
Cc1ccccc1OCCOc1cccc(/C=N/NC(=O)Cc2nnc(N)s2)c1 | 14.2 | 3.5 | i | -42.7 | 48.9* | i
CCCc1ccc(C(O)c2ncc(-c3cccc(C)c3)[nH]2)cc1 (stereo not given) | 1.6 | . | . | . | 3.7 | .
CNC(=S)NCCc1ccc(OC)c(OC)c1 | 1.4 | -1.6 | i | 27.6 | -5.3 | i
COc1cc(NS(=O)(=O)c2ccc3c(c2)C(C)(C)C(=O)N3C)cc(OC)c1 | 2.9 | -1.1 | i | 11.8 | -1.1 | i
CSc1ncc(Cl)c(C(=O)Nc2ccc(S(=O)(=O)N3CCOCC3)cc2)n1 | 2.5 | -1.2 | i | 90.0* | -2.5 | i
CC1CN(S(=O)(=O)c2ccc(NC(=O)c3cc(-c4ccccc4O)n[nH]3)cc2)CC(C)O1 (stereo not given) | 16.0 | -0.5 | i | -16.6 | 42.2 | i
CCOC(=O)c1sc(NC(=O)CSc2n[nH]c(-c3ccncc3)n2)c(C#N)c1C | 9.2 | -5.2 | i | 69.8* | 3.5 | i
Cc1cc(N/N=C/c2ccccc2)nc(N)n1 | 40.7* | 1.2 | i | -2.1 | 8.9 | i
Cc1nc(NCCN2CCOCC2)c2nnn(Cc3ccccc3Cl)c2n1 | 11.6 | 0.5 | i | -7.7 | 8.9 | i
COc1ccc(C(=O)N2CCCC(c3nc(-c4cccs4)no3)C2)cc1OC (stereo not given) | 2.1 | -1.2 | . | 2.7 | 10.6 | i
COc1cc(CCc2ccccc2)c(C(=O)O)c(O)c1C/C=C(/C)CCC=C(C)C | -0.9 | 24.3 | i | 72.0* | 52.6* | .
